# Source: PubChem
# The list is not random: actives were taken first. Their share in the collection is about 2.5%.
# TRPC4 potent – TRPC4 (mouse) allosteric potentiation | hit rate 0.42% among 310,000 | B-score at 10 µM | HEK293 TRPC4beta/mu-opioid, DAMGO EC20, Fluo-4 Ca2+ flux; active compounds read high | AID 2227;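 active = B-score of calcium response area above 5 SD of library B-scores, with initial fluorescence ratio within 5 SD of library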
# DSG3 Ab inh – human desmoglein-3 autoantibody binding inhibition; P32926; DSG3-coupled beads, scFv-anti-DSG3-GFP binding, flow cytometry; active compounds read low; binding (percent of control), % at 10 µM; hit rate 0.48% among 310,000; AID 588358;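 active = binding more than 3 SD below its plate's average and above zero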;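 note: hits lower antibody fragment binding to DSG3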
# Target sequence (P32926 whole entry, looked up, the tested form may be a part): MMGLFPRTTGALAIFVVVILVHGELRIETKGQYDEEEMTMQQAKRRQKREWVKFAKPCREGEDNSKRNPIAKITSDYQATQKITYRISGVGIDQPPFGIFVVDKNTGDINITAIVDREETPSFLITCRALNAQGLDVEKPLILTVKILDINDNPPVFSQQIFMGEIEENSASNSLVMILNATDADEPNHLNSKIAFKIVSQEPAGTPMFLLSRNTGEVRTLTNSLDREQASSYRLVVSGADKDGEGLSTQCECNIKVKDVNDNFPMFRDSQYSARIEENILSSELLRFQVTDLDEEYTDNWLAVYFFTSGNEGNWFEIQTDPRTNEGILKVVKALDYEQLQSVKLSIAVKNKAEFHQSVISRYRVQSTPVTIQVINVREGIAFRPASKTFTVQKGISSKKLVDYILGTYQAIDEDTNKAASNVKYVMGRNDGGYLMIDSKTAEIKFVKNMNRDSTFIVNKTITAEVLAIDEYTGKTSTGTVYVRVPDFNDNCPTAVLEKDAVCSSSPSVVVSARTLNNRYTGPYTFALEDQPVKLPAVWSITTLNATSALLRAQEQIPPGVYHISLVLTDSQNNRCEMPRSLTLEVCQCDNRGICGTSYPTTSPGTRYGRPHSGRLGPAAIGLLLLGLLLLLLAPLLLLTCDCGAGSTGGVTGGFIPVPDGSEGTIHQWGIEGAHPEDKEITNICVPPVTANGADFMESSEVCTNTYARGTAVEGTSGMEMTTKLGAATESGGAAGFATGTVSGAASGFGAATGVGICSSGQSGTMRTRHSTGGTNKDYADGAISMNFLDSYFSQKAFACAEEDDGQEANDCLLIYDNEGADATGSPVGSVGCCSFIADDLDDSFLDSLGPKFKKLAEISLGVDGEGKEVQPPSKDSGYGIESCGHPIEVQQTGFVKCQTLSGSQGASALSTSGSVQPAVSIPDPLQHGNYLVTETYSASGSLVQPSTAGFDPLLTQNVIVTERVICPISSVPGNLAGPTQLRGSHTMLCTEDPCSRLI
# TRPC6 activator – activates the mouse TRPC6 cation channel; B-score at 10 µM; Q61143; AID 2550; hit rate 0.13% among 310,000; HEK293-TRPC6 membrane potential dye fluorescence; active compounds read high;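 active = B-score of the integrated fluorescence ratio above library mean plus 3 SD, and starting fluorescence ratio within library mean plus 5 SD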;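 note: higher score means more depolarization so channel activation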
# TRPC4 block – blocks the mouse TRPC4 cation channel; Q9QUQ5; hit rate 0.39% among 300,000; HEK293 TRPC4beta/mu-opioid, DAMGO-evoked Fluo4 calcium flux; active compounds read low; B-score at 10 µM;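 active = B-score over 3 SD under the library average, no early fluorescence shift, positive overall ratio signal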
#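 material = TRPC4beta/mu-opioid receptor HEK293 cell line | probe or stimulus = sequential submaximal and maximal DAMGO stimulation | compound dosing = one concentration per compound | measured by = Fluo4 Ca2+ flux fluorescence | evaluation = integrated fluorescence ratio relative to baseline, converted to per-well B score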
# TRPC6 inh – inhibitors of mouse TRPC6 channel; Q61143; B-score at 10 µM; HEK293-TRPC6, membrane potential dye, ACh-evoked depolarization; active compounds read low; hit rate 1.1% among 310,000;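 active = B-score under library mean minus 3 SD, initial fluorescence not abnormally high, positive integrated signal ratio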;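 note: B-score derived from integrated fluorescence ratio over the kinetic read; more negative B-score means stronger inhibition of depolarization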
# TRPC4 agonist – opens the mouse TRPC4 cation channel; HEK293 TRPC4beta/mu-opioid, Fluo4 calcium fluorescence; active compounds read high; hit rate 0.49% among 310,000; Q9QUQ5; AID 2237; B-score at 10 µM;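 active = B-score above 5 SD of library B-scores, and initial fluorescence ratio not above library mean plus 5 SD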;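 note: positive B-score marks a calcium rise read as TRPC4 activation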
#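 System: HEK293 cells stably co-expressing mouse TRPC4beta and mu-opioid receptor; Schedule: Fluo4 dye loading 45 min at room temperature, 110 s recording; Detection: Fluo4 fluorescence, kinetic; Evaluation: B-scored integrated calcium fluorescence ratio; Controls: buffer (low) and maximal DAMGO (high).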
# TRPC4 spec 2 – mouse TRPC4 off-target activity of TRPC6 inhibitors, second screen | shares compounds with TRPC6 inh | HEK293 TRPC4/MOR, membrane potential dye fluorescence; channel activated by saturating DAMGO dose | inhibition, % at 10 µM | hit rate 42% among 920;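 active = compounds whose fluorescence signal differed from control wells by over 3 SD, either direction, in both duplicate plates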
# TRPC4 spec – tests whether TRPC6 inhibitors also affect mouse TRPC4. HEK293 TRPC4/mu-opioid, membrane potential fluorescence. hit rate 61% among 920. activity change, negative = inhibition, % at 10 µM. shares compounds with TRPC6 inh;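 active = rise or fall in signal beyond 3 SD of buffer-only wells in both replicate plates, either sign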;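 note: integrated kinetic ratio of fluorescence range over baseline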
# HEK293 MPD ctr 2-1 – parental HEK293 nonspecific activity of TRPC6 inhibitors, second screen | shares compounds with TRPC6 inh | hit rate 31% among 920 | AID 2779 | signal change vs control, % at 10 µM | parental HEK293 membrane potential dye fluorescence; maximal acetylcholine challenge after compound addition;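 active = membrane potential signal moving either way by over 3 SD of the maximum-effect control, in both duplicate plates, meaning non-specific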
# HEK293 MPD ctr-1 – counter-screen for TRPC6 inhibitors: effect in parental HEK293 cells; parental HEK293 membrane potential dye fluorescence; hit rate 60% among 920; shares compounds with TRPC6 inh; membrane potential signal change, % at 10 µM; AID 2780;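 active = membrane potential signal shifting up or down by more than 3 SD of buffer-only wells, on both duplicate plates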
# HEK293 MPD ctr-2 – parental HEK293 nonspecific activity of TRPC6 modulators | shares compounds with TRPC6 inh | membrane potential dye fluorescence | membrane potential signal change, % at 10 µM | hit rate 51% among 2,400;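 active = membrane potential signal moves up or down beyond 5 SD from buffer-only wells, on both duplicate plates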
# HEK293 MPD ctr 2-2 – second counter-screen for TRPC6 modulators: effect in parental HEK293 cells. inhibition, % at 10 µM. shares compounds with TRPC6 inh. membrane potential dye fluorescence; after compound, maximal acetylcholine stimulation. hit rate 14% among 2,400. AID 488926;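 active = membrane potential signal drops by more than 5 SD from the mean control signal, in both duplicate plates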
# TRPC4 ctr mod – selectivity of TRPC6 modulators against mouse TRPC4 | shares compounds with TRPC6 inh | HEK293 TRPC4/mu-opioid, membrane potential fluorescence | percent change from control (negative = decrease, positive = increase), % at 10 µM | hit rate 69% among 2,400 | AID 488927;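 active = membrane potential signal moved up or down beyond 5 SD of buffer control wells, in both duplicate plates, actives on both sides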
# TRPC4 ctr inh 2 – mouse TRPC4 off-target activity of TRPC6 modulators, second screen; AID 488928; HEK293 TRPC4/mu-opioid, membrane potential dye fluorescence; stimulated with maximal-effect DAMGO; inhibition, % at 10 µM; hit rate 55% among 2,400; shares compounds with TRPC6 inh;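 active = drop in membrane potential signal beyond 5 SD of the control wells in both duplicate plates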;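 note: TRPC4 counter screen for TRPC6 hits run under conditions tuned for TRPC6 not TRPC4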
# TRPC6 block conf – mouse TRPC6 inhibitor confirmation | shares compounds with TRPC6 inh | HEK293-TRPC6, membrane potential dye, ACh-evoked depolarization | inhibition, % at 10 µM | hit rate 43% among 3,300 | AID 488960;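 active = fluorescence ratio falls more than 5 SD below the full-stimulation control mean, in both duplicate runs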;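 note: integrated fluorescence ratio of peak minus minimum over baseline after agonist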
# TRPC6 act conf – mouse TRPC6 activator confirmation; shares compounds with TRPC6 inh; HEK293-TRPC6 membrane potential dye fluorescence, FDSS; activation, % at 10 µM; hit rate 11% among 2,800; AID 488961;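 active = ratio signal rise beyond 5 SD above unstimulated control wells' mean, seen in both duplicate runs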
# Hits are given with their value; 0 = inactive; - = no result given.
SMILES,TRPC4 potent,DSG3 Ab inh,TRPC6 activator,TRPC4 block,TRPC6 inh,TRPC4 agonist,HEK293 MPD ctr-2,HEK293 MPD ctr 2-2,TRPC4 ctr mod,TRPC4 ctr inh 2,TRPC6 block conf,TRPC6 act conf,others
CCNc1nc(SCC(N)=O)nc2sc3c(c12)CCN(C)C3,0,0,0,0,-6.62,0,-196.5%,0,-38.5%,43.0%,51.5%,0,
O=C(Nc1ccc(Cl)c(Cl)c1)Nc1ccc([N+](=O)[O-])cn1,0,0,0,0,0,0,-,-,-,-,-,-,
CCn1c(-c2ccc(N(C)C)cc2)nc2ccccc21,0,-,0,0,0,0,-,-,-,-,-,-,
CN(C)CCN(C)Cc1ccccc1Sc1cccc2ccccc12,0,0,0,0,0,0,-,-,-,-,-,-,
CCOC(=O)C1=NN(C(=O)c2ccccc2)C(O)(c2ccc(C)cc2)C1 (configuration not stated),0,0,0,0,0,0,-,-,-,-,-,-,
c1ccc(-c2nc(NCCCN3CCOCC3)c3ccccc3n2)cc1,0,0,0,0,-11,0,-168%,0,-36%,68%,58%,0,
CN(C)CCNc1ccc(-c2nn(C)c(=O)c3ccccc23)cc1[N+](=O)[O-],0,0,0,0,-5.2,0,-134%,0,-32%,78%,72%,0,
Cc1ccc(NC(=O)c2ccc([N+](=O)[O-])s2)cc1S(=O)(=O)N1CCOCC1,-,0,-,-,-,-,-,-,-,-,-,-,
O=C(Nc1ccc(Cl)cc1)c1ccc(-n2cncn2)c([N+](=O)[O-])c1,0,0,0,0,-5.5,0,-106%,0,0,56%,0,0,
CN(C)CCCNc1nc(-c2ccc(Cl)cc2)nc2ccccc12,0,0,0,0,-7.7,0,-,-,-,-,70%,0,TRPC4 spec 2=53%;TRPC4 spec=-31%;HEK293 MPD ctr 2-1=34%;HEK293 MPD ctr-1=-414%
CCSc1ccc2cc(OC)ccc2[n+]1CC,0,0,0,0,-7.6,0,-,-,-,-,62%,0,TRPC4 spec 2=76%;TRPC4 spec=-21%;HEK293 MPD ctr 2-1=39%;HEK293 MPD ctr-1=-314%
CCCOc1ccc(CNC(=O)CCC(=O)n2ncc3cc(C)ccc32)cc1,0,0,0,0,0,0,-,-,-,-,-,-,
O=c1c2c3c(sc2nc2n1CCCCC2)C(O)CCC3 (configuration not stated),0,0,0,0,0,0,-,-,-,-,-,-,
CC(O)CNCCNCc1c(OCc2ccccc2)ccc2ccccc12 (configuration not stated),0,0,0,0,-7.9,0,-,-,-,-,66%,0,TRPC4 spec 2=28%;TRPC4 spec=-9.5%;HEK293 MPD ctr 2-1=0;HEK293 MPD ctr-1=0
O=C(NC1CCCCC1)c1sc(=S)n2c1[nH]c(=O)c1ccccc12,0,-,0,0,0,0,-,-,-,-,-,-,
